Experimental data: ChEMBL document CHEMBL1132971, “New azolidinediones as inhibitors of protein tyrosine phosphatase 1B with antihyperglycemic properties” (J Med Chem, 2000)

Key:
Mus musculus [1] = assay: Evaluated for their ability to decrease plasma insulin levels in mouse at a dose 100 mg/kg/day.,**p indicates <0.01; assay type: functional
In short: (§1)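 Mice dosed orally once daily for 4 days; plasma glucose and insulin measured and expressed as percent change versus a vehicle-treated group (mean ± SE, 4-6 mice/group). NS is generally less than -15% change. Significance is versus vehicle-treated mice.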

[2] = target: T1, Tyrosine-protein phosphatase non-receptor type 1 (Homo sapiens) (UniProt P18031); assay: % inhibition of PTPase activity, recombinant Protein Tyrosine Phosphatase 1b as the enzyme at a concentration 50 uM.
T1 sequence (whole entry): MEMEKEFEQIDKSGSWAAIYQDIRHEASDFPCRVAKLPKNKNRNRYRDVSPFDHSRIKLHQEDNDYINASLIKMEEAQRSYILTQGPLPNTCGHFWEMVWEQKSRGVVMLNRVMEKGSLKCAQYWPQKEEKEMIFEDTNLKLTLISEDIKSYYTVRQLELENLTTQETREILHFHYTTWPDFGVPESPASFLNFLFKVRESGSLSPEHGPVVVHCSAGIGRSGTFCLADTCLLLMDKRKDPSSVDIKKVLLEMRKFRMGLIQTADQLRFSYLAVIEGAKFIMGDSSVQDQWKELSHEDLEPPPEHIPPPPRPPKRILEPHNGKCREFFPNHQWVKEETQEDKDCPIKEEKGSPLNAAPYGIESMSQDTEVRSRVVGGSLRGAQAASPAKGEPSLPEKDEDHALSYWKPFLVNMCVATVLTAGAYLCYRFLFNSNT
In short: (§2)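 Rat recombinant PTP1B in 33 mM TRIS-HCl, 2 mM EDTA, 50 mM β-mercaptoethanol, pH 7.4 (about 1000-2000 nmol/min/mg). Preincubated 10 min at 37 °C with or without compound in HEPES buffer pH 7.4. Released phosphate read by malachite green-ammonium molybdate at 650 nm against a phosphate standard. Quadruplicates. IC50 by four-parameter logistic fit.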

Mus musculus [3] = assay: Evaluated in vivo for their ability to decrease plasma glucose levels in diabetic C57BL/KsJ ob/ob mouse at a dose 100 mg/kg/day.,**p indicates <0.01; assay type: functional; in short: as §1
[4] = target: T2, Tyrosine-protein phosphatase non-receptor type 1 (Rattus norvegicus) (UniProt P20417); assay: Inhibition of PTPase activity using recombinant r-PTP1B as the enzyme and IR-triphosphopeptide as substrate at 50 uM; in short: as §2
T2 sequence (whole entry): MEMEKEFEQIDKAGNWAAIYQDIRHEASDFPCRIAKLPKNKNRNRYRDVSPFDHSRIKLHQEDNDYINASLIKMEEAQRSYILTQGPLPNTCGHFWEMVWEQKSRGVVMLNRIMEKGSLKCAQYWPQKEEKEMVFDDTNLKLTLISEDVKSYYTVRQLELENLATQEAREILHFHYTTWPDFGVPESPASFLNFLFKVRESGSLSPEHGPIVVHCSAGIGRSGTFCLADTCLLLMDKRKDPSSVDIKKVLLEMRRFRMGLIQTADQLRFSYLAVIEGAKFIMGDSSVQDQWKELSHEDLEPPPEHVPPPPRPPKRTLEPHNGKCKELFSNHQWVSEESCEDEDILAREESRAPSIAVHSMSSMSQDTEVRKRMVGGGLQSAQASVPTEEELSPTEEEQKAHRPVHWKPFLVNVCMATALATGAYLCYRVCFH

[5] = target: T2, Tyrosine-protein phosphatase non-receptor type 1 (Rattus norvegicus); assay: Inhibition of PTPase (PTP1B) activity in rat hepatic membrane at 50 uM concentration, using pNPP as the substrate; assay type: cell membranes; details: Liver
In short: (§3)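 Liver membranes from male Sprague-Dawley rats (100-150 g), about 30 µg protein per well. Preincubated 10 min at 37 °C with compound in 1.25% DMSO in 50 mM HEPES pH 7.4. Then 6.33 mM pNPP for 30 min at 37 °C, stopped with NaOH. p-Nitrophenol read at 410 nm. Run in triplicate. Reported as percent of untreated control.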

Mus musculus [6] = assay: Evaluated in vivo for their ability to decrease plasma glucose levels in diabetic C57BL/KsJ ob/ob mouse at a dose 100 mg/kg/day *p indicates <0.05; assay type: functional
In short: (§4)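 Diabetic db/db or ob/ob mice dosed orally once daily for 4 days. Plasma glucose and insulin reported as percent change from a vehicle-treated group. 4-6 mice per group. Significance set at p < 0.05 or p < 0.01 versus vehicle; NS means generally less than -15% change.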

[7] = target: T3, Tyrosine-protein phosphatase non-receptor type 1 (Rattus norvegicus, UniProt P20417); assay: Inhibition of PTPase activity using recombinant r-PTP1B as the enzyme and IR-triphosphopeptide as substrate; in short: as §2
T3 sequence (P20417 whole entry): T2 sequence (whole entry)

Mus musculus [8] = assay: Evaluated for their ability to decrease plasma insulin levels in mouse at a dose 100 mg/kg/day, *p indicates <0.05; assay type: functional; in short: as §4
Mus musculus [9] = assay: Evaluated in vivo for their ability to decrease plasma glucose levels in diabetic C57BL/KsJ db/db mouse at a dose 100 mg/kg/day, *p indicates <0.05; assay type: functional; in short: as §1
Mus musculus [10] = assay: Evaluated in vivo for their ability to decrease plasma glucose levels in diabetic C57BL/KsJ ob/ob mouse at a dose 100 mg/kg/day, **p indicates <0.01; assay type: functional; in short: as §1
Mus musculus [11] = assay: Evaluated in vivo for their ability to decrease plasma glucose levels in diabetic C57BL/KsJ ob/ob mouse at a dose 10 mg/kg/day, *p indicates <0.05; assay type: functional; in short: as §1
Mus musculus [12] = assay: Evaluated for their ability to decrease plasma insulin levels in mouse at a dose 100 mg/kg/day, **p indicates <0.01; assay type: functional; in short: as §1
Mus musculus [13] = assay: Evaluated in vivo for their ability to decrease plasma glucose levels in diabetic C57BL/KsJ ob/ob mouse at a dose 100 mg/kg/day. **p indicates <0.01; assay type: functional; in short: as §4
[14] = target: T3, Tyrosine-protein phosphatase non-receptor type 1; assay: Inhibition of PTPase activity in rat hepatic membrane at a concentration of 50 uM using pNPP as the substrate; assay type: cell membranes, Liver; in short: as §3
Mus musculus [15] = assay: Evaluated in vivo for their ability to decrease plasma glucose levels in diabetic C57BL/KsJ db/db mouse at a dose 100 mg/kg/day *p indicates <0.05; assay type: functional; in short: as §4
Mus musculus [16] = assay: Evaluated for their ability to decrease plasma insulin levels in mouse at a dose 100 mg/kg/day. **p indicates <0.01; assay type: functional; in short: as §1
[17] = target: T3, Tyrosine-protein phosphatase non-receptor type 1; assay: Concentration required to inhibit PTPase activity, recombinant r-PTP1B as the enzyme at a concentration 2.5 uM.; in short: as §2
Mus musculus [18] = assay: Evaluated for their ability to decrease plasma insulin levels in mouse at a dose 100 mg/kg/day,**p indicates <0.01; assay type: functional; in short: as §1
Mus musculus [19] = assay: Evaluated in vivo for their ability to decrease plasma glucose levels in diabetic C57BL/KsJ ob/ob mouse at a dose 100 mg/kg/day,**p indicates <0.01; assay type: functional; in short: as §1
Mus musculus [20] = assay: Evaluated for their ability to decrease plasma insulin level at a dose of 20 mg/kg/day; **p indicates <0.01; assay type: functional; in short: as §1
[21] = target: T2, Tyrosine-protein phosphatase non-receptor type 1 (Rattus norvegicus); assay: Inhibition of PTPase activity using recombinant Protein-tyrosine phosphatase 1B as the enzyme and IR-triphosphopeptide as substrate at 50 uM
In short: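 Recombinant rat PTP1B (human 321-aa form assayed the same way), activity about 1000-2000 nmol/min/mg, preincubated with compound for 10 min at 37 °C in HEPES pH 7.4. The reaction is started with 50 µM triphosphorylated insulin receptor 1142-1153 dodecapeptide and run 30 min at 37 °C. Released phosphate read by malachite green-molybdate at 650 nm, in quadruplicate. Result is percent inhibition versus control.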

Mus musculus [22] = assay: Evaluated in vivo for their ability to decrease plasma glucose levels in diabetic C57BL/KsJ ob/ob mouse at a dose 100 mg/kg/day; **p indicates <0.01; assay type: functional; in short: as §1
Mus musculus [23] = assay: Evaluated in vivo for their ability to decrease plasma glucose levels in diabetic C57BL/KsJ ob/ob mouse at a dose 20 mg/kg/day; **p indicates <0.01; assay type: functional; in short: as §1
Mus musculus [24] = assay: Evaluated in vivo for their ability to decrease plasma glucose levels in diabetic C57BL/KsJ db/db mouse at a dose 100 mg/kg/day; *p indicates <0.05; assay type: functional; in short: as §1
[25] = target: T2, Tyrosine-protein phosphatase non-receptor type 1 (Rattus norvegicus); assay: Inhibition of Protein-tyrosine phosphatase 1B activity in rat hepatic membrane at a concentration of 50 uM using pNPP as the substrate; assay type: cell membranes; details: Liver; in short: as §3
Mus musculus [26] = assay: Evaluated for their ability to decrease plasma insulin levels in mouse at a dose 100 mg/kg/day.; assay type: functional; in short: as §1

SMILES: CCCC/C(=C\Cn1oc(=O)[nH]c1=O)c1cccc(OCc2nc(-c3ccc(C(F)(F)F)cc3)oc2C)c1
- Decrease (Mus musculus [1]): 88%
- inhibition [2]: 1.4%
- Decrease (Mus musculus [3]): 61%
- inhibition [4]: 1.9%

SMILES: C/C(=C\Cn1sc(=O)[nH]c1=O)c1cccc(OCc2nc(-c3ccc(C(F)(F)F)cc3)oc2C)c1
- inhibition [5]: Not significant
- Decrease (Mus musculus [6]): 29%
- IC50 [7]: 3.8 µM
- Decrease (Mus musculus [8]): 26%

SMILES: C/C(=C\Cn1oc(=O)[nH]c1=O)c1cccc(OCc2nc(-c3ccc(C(F)(F)F)cc3)oc2C)c1
- Decrease (Mus musculus [9]): 62%
- inhibition [5]: 49%
- Decrease (Mus musculus [10]): 58%
- Decrease (Mus musculus [11]): 20%
- Decrease (Mus musculus [12]): 86%
- inhibition [4]: 1.9%

SMILES: C/C(=C\c1cccc(OCc2nc(-c3ccc(C(F)(F)F)cc3)oc2C)c1)Cn1oc(=O)[nH]c1=O
- Decrease (Mus musculus [13]): 37%
- Inhibition % [14]: 71%
- Decrease (Mus musculus [15]): 36%
- Decrease (Mus musculus [16]): 28%
- inhibition [4]: 7%

SMILES: C/C(=C\Cn1oc(=O)[nH]c1=O)c1cccc(OCC#Cc2cc(C(F)(F)F)cc(C(F)(F)F)c2)c1
- inhibition [5]: 62%
- IC50 [17]: 25 µM

SMILES: Cc1oc(-c2ccc(C(F)(F)F)cc2)nc1COc1cccc(/C(=C/Cn2oc(=O)[nH]c2=O)c2ccccc2)c1
- inhibition [5]: 24%
- Decrease (Mus musculus [18]): 74%
- Decrease (Mus musculus [19]): 55%
- inhibition [4]: 1.1%

SMILES: CC/C(=C\Cn1oc(=O)[nH]c1=O)c1cccc(OCc2nc(-c3ccc(C(F)(F)F)cc3)oc2C)c1
- Decrease (Mus musculus [20]): 32%
- inhibition [21]: 90%
- Decrease (Mus musculus [22]): 71%
- Decrease (Mus musculus [23]): 32%
- Decrease (Mus musculus [24]): 63%
- inhibition [25]: 57%
- Decrease (Mus musculus [26]): 80%
